Assay results as given in the EternaBench riboswitch data.

Columns and labels:
[1] = tested on: MS2 coat protein; assay: apparent Kd, MS2 coat protein; higher = weaker binding; RNA-MaP array; theophylline 2 mM where present
How it was run: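 Designs were transcribed by stalled E. coli RNA polymerase on Illumina sequencing-chip clusters. They were titrated with SNAP-549-labelled MS2 coat protein from 0.7 or 1.5 nM, doubling to 3 µM, in 100 mM Tris-HCl pH 7.5, 80 mM KCl, 4 mM MgCl2, BSA, DTT, yeast tRNA and Tween-20, without and then with constant ligand. The apparent Kd is the median of filtered per-cluster fits after normalisation of green signal to red-channel RNA signal and control-cluster median Fmax.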

[2] = tested on: MS2 coat protein; assay: apparent Kd, MS2 coat protein; higher = weaker binding; RNA-MaP array
How it was run: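 The designed RNAs, transcribed from sequenced DNA templates on an Illumina sequencing chip, were incubated with fluorescently labeled MS2 coat protein at room temperature. Protein ranged from 1.5 nM to 3 μM, with 0.8–1.5 h incubation at the lowest and 10–20 min at the highest concentrations, in Tris-HCl pH 7.5 buffer with KCl, MgCl2, BSA, DTT, tRNA and Tween20, with or without input ligand. The median of per-cluster binding-curve fits gives the apparent Kd, and designs measured on fewer than 10 clusters were excluded.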

[3] = designed as: OFF switch for theophylline, no ligand
[4] = ligand present: theophylline, designed as: OFF switch for theophylline
[5] = designed as: ON switch for theophylline, no ligand
[6] = ligand present: theophylline, designed as: ON switch for theophylline
[7] = designed as: OFF switch for flavin mononucleotide, no ligand
[8] = ligand present: flavin mononucleotide, designed as: OFF switch for flavin mononucleotide
[9] = designed as: ON switch for flavin mononucleotide, no ligand
[10] = ligand present: flavin mononucleotide, designed as: ON switch for flavin mononucleotide
[11] = designed as: ON switch for tryptophan, no ligand
[12] = ligand present: tryptophan, designed as: ON switch for tryptophan

AAACAUUGCUCAGAUACCAGACAUGAGGAUCACCCAUGUACCAAGGUACCCGAAAGGAAUGUCCCUUGGCAGCUGAGCAAUGAAA
apparent Kd [1, 3]: 10.1 nM | apparent Kd [1, 4]: 27.4 nM

AAAUAAAUAACUGAUACCAGUGGACUGACAUGAGGAUCACCCAUGUUGGGUUUUGUUGUCCACCCUUGGCAGCGGGCAUAUAAAA
apparent Kd [1, 3]: 24.8 nM | apparent Kd [1, 4]: 66.9 nM

AACAUGAGGACGGAUACCAGUCACAUGAGGAUCACCCAUGUACAUGAGGAUCACCCAUGUGGCCCUUGGCAGCCGCAUGUGAUCA
apparent Kd [1, 3]: 327 nM | apparent Kd [1, 4]: 473 nM

AACCGAGGCUAUCCUCUAAGAAAAUGUGAUACCAGAAUAAUUUUAUUCCCUUGGCAGCAUGACAUGAGGAUCACCCAUGUGUCUU
apparent Kd [1, 5]: 187 nM | apparent Kd [1, 6]: 151 nM

AACCGAGGCUAUCCUCUCCGACUAUGUGAUACCAGAAUAAUUUUAUUCCCUUGGCAGCAUGACAUGAGGAUCACCCAUGUCUCUU
apparent Kd [1, 5]: 15.8 nM | apparent Kd [1, 6]: 20.7 nM

AAGCUGGGUGUAAAAUAAAUAAUCACUGAUACCAGACUAUGAGAUGUCCCUUGGCAGCAGAAACAUGAGGAUCACCCAUGUAAUA
apparent Kd [1, 3]: 20.7 nM | apparent Kd [1, 4]: 21.5 nM

AAUAACAUGAGGAUCACCCAUGUAAAAGAUACCAGAGUGAUGAUCCUCCCUUGGCAGCUUAAACGCUAUUGAUUACAAUAGCGAA
apparent Kd [1, 5]: 41.5 nM | apparent Kd [1, 6]: 144 nM

AAUAACAUGAGGAUCACCCAUGUAAAAGAUACCAGAGUGAUGAUCCUCCCUUGGCAGCUUAACGCUGAUUGGAAACAAUCAGCGA
apparent Kd [1, 5]: 147 nM | apparent Kd [1, 6]: 225 nM

ACACCGAAAGGUGCAUUUUCCUUUUCAGAUACCAGACUUUACGUUGUCCCUUGGCAGCUGUAUCACAUGAGGAUCACCCAUGUUG
apparent Kd [1, 5]: 16.4 nM | apparent Kd [1, 6]: 17.6 nM

ACAUGAGGAUCACCCAUGUAAUGGCACGAUACCAGCUGAUCCCGUGGCCCUUGGCAGCGUCCGGUGUGGUCCGCCGGGUUGGAGC
apparent Kd [1, 5]: 21 nM | apparent Kd [1, 6]: 39.3 nM

ACAUGAGGAUCACCCAUGUGGCGUCUUGAUACCAGACGAGAAGUAGUCCCUUGGCAGCAAAUACAUGAGGAUCACCCAUGUAGGA
apparent Kd [1, 3]: 23.9 nM | apparent Kd [1, 4]: 37.1 nM

ACAUGAGGAUCACCCAUGUUCCUCGCCGAUACCAGUGAAGAAGAACGCCCUUGGCAGCGGAAAGAGUAUUUUGGAGAUGAGGUAC
apparent Kd [1, 3]: 80.1 nM | apparent Kd [1, 4]: 129 nM

ACCGCAGGUCCUGAUACCAGAGACAUGAGGAUCACCCAUGUCCGAUCGUCCUGCCUCAGGCUCCCUUGGCAGCAGGGCUUGUCCU
apparent Kd [1, 3]: 14.3 nM | apparent Kd [1, 4]: 27.1 nM

ACGACGCAUAGUGAUACCAGUAGAACAUGAGGAUCACCCAUGUCUGUUAUGUACAAAUACUGCCCUUGGCAGCACUAUGCGUCAG
apparent Kd [1, 5]: 9.79 nM | apparent Kd [1, 6]: 10.7 nM

ACGAUACGACAUGAGGAUCACCCAUGUGAUACCAGCGUGGAAACACGCCCUUGGCAGCACAAAUACUCCAAUAACGUAUCGAAAA
apparent Kd [1, 3]: 260 nM | apparent Kd [1, 4]: 240 nM

ACGUCACGUUUACUCGUGGUUUCGUUCGAUACCAGUAGCGAGAGUUACCCUUGGCAGCGACAUGAGGAUCACCCAUGUACGAAGA
apparent Kd [1, 3]: 13.1 nM | apparent Kd [1, 4]: 27.2 nM

ACGUCCGGGUUAAUCGUGGGCAUGGUCGAUACCAGUAUUUUAAUCUACCCUUGGCAGCGACAUGAGGAUCACCCAUGUGCGAUGA
apparent Kd [1, 3]: 17 nM | apparent Kd [1, 4]: 35.5 nM

ACGUCCGGUUUACUCGUGGGCAUGGUCGAUACCAGUAUUUUAAUCUACCCUUGGCAGCGACAUGAGGAUCACCCAUGUGCGAAGA
apparent Kd [1, 3]: 23.5 nM | apparent Kd [1, 4]: 32.4 nM

ACUAACUAUAGUGAUACCAGACGUACAUGAGGAUCACCCAUGUUACAUUCUUGGUUAAAAGUCCCUUGGCAGCACGAUAAGUUCG
apparent Kd [1, 3]: 9.74 nM | apparent Kd [1, 4]: 9.5 nM

ACUAGUUGUGCAGAUACCAGACAUGAGGAUCACCCAUGUUUGGGAUCUAAUGAUCAUCCUGUCCCUUGGCAGCUGUACAUCUAGA
apparent Kd [1, 3]: 103 nM | apparent Kd [1, 4]: 26.3 nM

AGACAUGUAAGAUAAAUGACUUAUACAGAUACCAGACUGUCUAAUGUCCCUUGGCAGCUGCAUAACAUGAGGAUCACCCAUGUAA
apparent Kd [1, 3]: 28 nM | apparent Kd [1, 4]: 26.1 nM

AGAUCUUUCGAAAGAAGGAUAAUGGCUGAUACCAGAGACGAAAGUCUCCCUUGGCAGCAGUGCCAACAUGAGGAUCACCCAUGUA
apparent Kd [1, 5]: 170 nM | apparent Kd [1, 6]: 39.7 nM

AGCCCUGUGCUAGAUACCAGCUACAUGAGGAUCACCCAUGUGCGUCAGGACUGACUGUGUAGCCCUUGGCAGCUACUCGCAUGUA
apparent Kd [1, 3]: 16.2 nM | apparent Kd [1, 4]: 30.9 nM

UCCAAAUUCCAGAAGGCGUUUAAGCGAGGGUAGGGCGUGCAACAUGAGGAUCACCCAUGUAAUCACGAGGAUAUGGGAGGCACC
apparent Kd [2, 7]: 7.65 nM | apparent Kd [2, 8]: 8.34 nM

UCGGUUCGUGUAGGAUAUACUCGCAAACAGGCAAAAUGCCUACAUGAGGAUCACCCAUGUUAGUGGUAGAAGGACACCUCAACA
apparent Kd [2, 9]: 479 nM | apparent Kd [2, 10]: 115 nM

UCUAACAUGAGGAUCACCCAUGUGGGUUAUCGAGGACCGGUACGGCCGCCACUCGACCAGUAUAACUGGCUAGAACGUAUUUGAU
apparent Kd [2, 11]: 34 nM | apparent Kd [2, 12]: 26.6 nM

UCUCUCGAUGUGCAUUGACAUGAGGAUCACCCAUGUACUGCCUAGGAUAUAACUGGCCCGAUCAGUUAGAAGGAGGGAGAAUAG
apparent Kd [2, 7]: 6.67 nM | apparent Kd [2, 8]: 6.51 nM

UGAUUGAGCGGAGGAUAUCUUAAUGAGCACGUAAGAGAAGGCCGGUGGCUCCUAUAUGCAGCGCACAUGAGGAUCACCCAUGUC
apparent Kd [2, 7]: 170 nM | apparent Kd [2, 8]: 91.6 nM

UGGACUUCAGGAUAUACAUGAGGAUCACCCAUGUAUACGUGUAUGAUCCCAGAAACAAGUAGAAGGGAAAGCCG
apparent Kd [2, 7]: 5.71 nM | apparent Kd [2, 8]: 5.65 nM

UGGCGCUGUGCAGGAUAUAUCAAUUAGAACAGGGCGCAGGGUAGAAACAUGAGGAUCACCCAUGUAUAGAAGGGCACAGUAGGU
apparent Kd [2, 7]: 53.1 nM | apparent Kd [2, 8]: 49.7 nM

UGGGAACAUGAGGAUCACCCAUGUGAGGAUAUCCACCGAUUUCACACGAUAGGCACAAGGAGAAGGCACACCUA
apparent Kd [2, 7]: 33.9 nM | apparent Kd [2, 8]: 36.2 nM

UGUAACGAAGGAUAUACAAGAAGACAAGUGCGGCAGUACGUACAUGAGGAUCACCCAUGUAGAAGGUCGAAGGC
apparent Kd [2, 7]: 7.03 nM | apparent Kd [2, 8]: 7.66 nM

UGUACAACAUGAGGAUCACCCAUGUGGCACCUCUGUCGAUUCGAGGAUAUCAGGUAAAGUGGCUGUGAGAAGGCGAAAGUUCCG
apparent Kd [2, 7]: 65 nM | apparent Kd [2, 8]: 50.3 nM

UGUAUGUUAGGAUAUAGUGUGACACUGUAAUUGCUCGGCACCUAGAAGGAACAUGAGGAUCACCCAUGUGGUGG
apparent Kd [2, 7]: 337 nM | apparent Kd [2, 8]: 244 nM

UGUCCGUGAUCGGCCGCCACUCAACAAACCUGUGGAAACUGACAUGAGGAUCACCCAUGUUCUUGGAGGACCGGGAUUGCUUCGA
apparent Kd [2, 11]: 14.6 nM | apparent Kd [2, 12]: 17.3 nM

UUACAAAACCAGAAGGUCUAAAAGAUUAAAUGAGAAGGAUAUGGCUAAACAUGAGGAUCACCCAUGUAGAAAACGAUACGUGAU
apparent Kd [2, 9]: 37.8 nM | apparent Kd [2, 10]: 29.9 nM

UUAGAGAGAGGAUAUACAGAGUAUCAACUCGGCGGACAAGAACAUGAGGAUCACCCAUGUAGAAGGCUCUCAGA
apparent Kd [2, 7]: 18.6 nM | apparent Kd [2, 8]: 67.1 nM

UUCACGUUAGGAUAUCGCGUCAGCACAGCCUGUAUGGCAAGCGAGAAGGAACAUGAGGAUCACCCAUGUCGGAC
apparent Kd [2, 7]: 11.4 nM | apparent Kd [2, 8]: 28.7 nM

UUCUACUAGUGACACUACUAGACAUGAGGAUCACCCAUGUCAGAGGAUAUGGAAAGACAUUAUUACCAGAAGGCUGCCAAGGUA
apparent Kd [2, 9]: 15.6 nM | apparent Kd [2, 10]: 15 nM

UUGGGACAUGAGGAUCACCCAUGUCAGGAUAUAUAUAAUCUGCGCGACGAGGGAUACAAUAGAAGGGACAACGG
apparent Kd [2, 7]: 18.2 nM | apparent Kd [2, 8]: 15.1 nM

UUUAGGUCAGAGAAGGGCCAUUCUACAUACUCGGCAGGAUAUCUAUUACCUGACAUGAGGAUCACCCAUGUGGUGAACCGACCA
apparent Kd [2, 9]: 199 nM | apparent Kd [2, 10]: 311 nM
